From paper PMC3355950 (The Journal of Neuroscience, 2012)

Assays:
Assay in all cases: Two-electrode voltage-clamp recordings, Xenopus oocytes
Type in all cases: cell-based
[1] = molecular target: GluN1/GluN2A M788I (Rattus norvegicus, UniProt P35439+Q00959, M788I); conditions: 100 μM glutamate + 3 μM glycine
[2] = molecular target: GluA1 AMPA receptors (Rattus norvegicus, UniProt P19490); conditions: 10 μM TCN-201
Summary of the method: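 Xenopus laevis oocytes (female) were injected with in vitro transcribed cRNA and recorded by two-electrode voltage clamp 3–4 d after injection at 23°C, holding at −40 mV. Voltage and current electrodes held 0.3 and 3.0 M KCl.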

[3] = molecular target: GluN1/2A-(2D S1) (Rattus norvegicus, UniProt P35439+Q00959, A414R/D421P/DELINS438-452SQLNRTHSPPPDAPRPE/E427G/I408V/I422A/K454R/K466R/K472G/L425I/N404Q/N432D/N490D/N491G/R469H/S407T/S468A/S538A/T426S/T433S/T474S/V409A/V430I/V471I/V489I/V501F/V506D/V509I/V521I); conditions: 100 μM glutamate + 3 μM glycine
Summary of the method: (§1)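 cRNA from linearized constructs injected into female Xenopus laevis oocytes. Two-electrode voltage clamp done 3–4 d later at 23°C, holding at −40 mV, in 90 NaCl, 1 KCl, 10 HEPES, 0.5 BaCl₂, 0.01 EDTA (mM), pH 7.4. […] Max inhibition is (control − residual at saturating compound)/control.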

[4] = molecular target: GluN1 I519A co-expressed with GluN2A (Rattus norvegicus, UniProt P35439+Q00959, I519A); conditions: 100 μM glutamate + 3 μM glycine
[5] = molecular target: GluN1/GluN2A V783W (Rattus norvegicus, UniProt P35439+Q00959, V783W); conditions: 100 μM glutamate + 3 μM glycine
[6] = molecular target: GluN1/2A-(2D ATD) (Rattus norvegicus, UniProt P35439+Q00959+Q62645, A388P/C399P/D398Q/D403T/E353D/E371T/E400V/G345N/H358N/H387Y/K346R/K368R/K374V/K377S/K394G/L348Y/N367T/N380Q/N404Q/P391S/P401D/Q356L/R360S/R386K/S384R/S395R/S397L/T351N/V365S/V389L/Y355F); conditions: 100 μM glutamate plus 30 μM glycine; vs GluN1/GluN2A
[7] = molecular target: GluN1/GluN2B L783F+F784V (Rattus norvegicus, UniProt P35439+Q00960, F784V/L783F)
Sequence of GluN1/GluN2B L783F+F784V (Q00960 27-1482 L783F/F784V, other chains not shown): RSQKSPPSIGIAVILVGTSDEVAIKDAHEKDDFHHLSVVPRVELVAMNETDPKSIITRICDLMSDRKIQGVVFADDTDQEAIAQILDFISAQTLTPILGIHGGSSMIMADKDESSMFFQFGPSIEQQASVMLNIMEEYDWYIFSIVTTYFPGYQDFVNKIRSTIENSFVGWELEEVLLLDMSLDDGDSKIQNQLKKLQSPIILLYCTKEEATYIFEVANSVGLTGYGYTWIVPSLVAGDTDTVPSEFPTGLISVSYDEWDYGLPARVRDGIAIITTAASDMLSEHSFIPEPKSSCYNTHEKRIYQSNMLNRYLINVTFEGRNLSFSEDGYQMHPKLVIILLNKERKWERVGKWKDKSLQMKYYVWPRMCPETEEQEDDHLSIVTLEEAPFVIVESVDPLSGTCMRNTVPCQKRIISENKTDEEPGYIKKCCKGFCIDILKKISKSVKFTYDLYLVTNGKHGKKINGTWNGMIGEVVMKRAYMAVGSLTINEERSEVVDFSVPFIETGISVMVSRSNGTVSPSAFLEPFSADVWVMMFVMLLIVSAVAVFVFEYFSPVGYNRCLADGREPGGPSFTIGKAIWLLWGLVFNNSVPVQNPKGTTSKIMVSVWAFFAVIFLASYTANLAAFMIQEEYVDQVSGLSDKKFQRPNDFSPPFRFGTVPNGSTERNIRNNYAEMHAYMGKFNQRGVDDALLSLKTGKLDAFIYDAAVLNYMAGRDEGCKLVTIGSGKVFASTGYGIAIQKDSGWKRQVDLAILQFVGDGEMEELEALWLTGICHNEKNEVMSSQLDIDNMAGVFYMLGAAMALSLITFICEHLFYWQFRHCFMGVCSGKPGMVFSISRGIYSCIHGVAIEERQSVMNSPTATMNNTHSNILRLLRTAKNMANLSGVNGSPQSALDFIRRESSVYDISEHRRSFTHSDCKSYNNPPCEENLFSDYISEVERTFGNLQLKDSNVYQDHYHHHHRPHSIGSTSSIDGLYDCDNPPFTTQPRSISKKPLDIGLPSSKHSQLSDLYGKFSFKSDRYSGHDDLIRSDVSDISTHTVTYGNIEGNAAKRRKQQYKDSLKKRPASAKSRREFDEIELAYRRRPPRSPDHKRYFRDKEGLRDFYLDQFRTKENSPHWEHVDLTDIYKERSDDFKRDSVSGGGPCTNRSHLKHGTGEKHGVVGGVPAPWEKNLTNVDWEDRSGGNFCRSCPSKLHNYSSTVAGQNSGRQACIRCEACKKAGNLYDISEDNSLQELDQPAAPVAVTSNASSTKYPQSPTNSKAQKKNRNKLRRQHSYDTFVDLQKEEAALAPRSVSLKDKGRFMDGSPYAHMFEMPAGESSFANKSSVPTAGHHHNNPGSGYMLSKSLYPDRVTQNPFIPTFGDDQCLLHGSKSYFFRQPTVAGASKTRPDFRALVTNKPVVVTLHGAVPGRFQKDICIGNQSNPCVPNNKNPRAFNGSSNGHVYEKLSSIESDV

[8] = molecular target: GluN1/GluN2A Q781A (Rattus norvegicus, UniProt P35439+Q00959, Q781A); conditions: 100 μM glutamate + 3 μM glycine
[9] = molecular target: GluN1/GluN2C (Rattus norvegicus, UniProt P35439+Q00961); conditions: 100 μM glutamate + 3 μM glycine; N.E. = no effect at 10 μM TCN-201
Sequence of GluN1/GluN2C (Q00961 20-1237, other chains not shown): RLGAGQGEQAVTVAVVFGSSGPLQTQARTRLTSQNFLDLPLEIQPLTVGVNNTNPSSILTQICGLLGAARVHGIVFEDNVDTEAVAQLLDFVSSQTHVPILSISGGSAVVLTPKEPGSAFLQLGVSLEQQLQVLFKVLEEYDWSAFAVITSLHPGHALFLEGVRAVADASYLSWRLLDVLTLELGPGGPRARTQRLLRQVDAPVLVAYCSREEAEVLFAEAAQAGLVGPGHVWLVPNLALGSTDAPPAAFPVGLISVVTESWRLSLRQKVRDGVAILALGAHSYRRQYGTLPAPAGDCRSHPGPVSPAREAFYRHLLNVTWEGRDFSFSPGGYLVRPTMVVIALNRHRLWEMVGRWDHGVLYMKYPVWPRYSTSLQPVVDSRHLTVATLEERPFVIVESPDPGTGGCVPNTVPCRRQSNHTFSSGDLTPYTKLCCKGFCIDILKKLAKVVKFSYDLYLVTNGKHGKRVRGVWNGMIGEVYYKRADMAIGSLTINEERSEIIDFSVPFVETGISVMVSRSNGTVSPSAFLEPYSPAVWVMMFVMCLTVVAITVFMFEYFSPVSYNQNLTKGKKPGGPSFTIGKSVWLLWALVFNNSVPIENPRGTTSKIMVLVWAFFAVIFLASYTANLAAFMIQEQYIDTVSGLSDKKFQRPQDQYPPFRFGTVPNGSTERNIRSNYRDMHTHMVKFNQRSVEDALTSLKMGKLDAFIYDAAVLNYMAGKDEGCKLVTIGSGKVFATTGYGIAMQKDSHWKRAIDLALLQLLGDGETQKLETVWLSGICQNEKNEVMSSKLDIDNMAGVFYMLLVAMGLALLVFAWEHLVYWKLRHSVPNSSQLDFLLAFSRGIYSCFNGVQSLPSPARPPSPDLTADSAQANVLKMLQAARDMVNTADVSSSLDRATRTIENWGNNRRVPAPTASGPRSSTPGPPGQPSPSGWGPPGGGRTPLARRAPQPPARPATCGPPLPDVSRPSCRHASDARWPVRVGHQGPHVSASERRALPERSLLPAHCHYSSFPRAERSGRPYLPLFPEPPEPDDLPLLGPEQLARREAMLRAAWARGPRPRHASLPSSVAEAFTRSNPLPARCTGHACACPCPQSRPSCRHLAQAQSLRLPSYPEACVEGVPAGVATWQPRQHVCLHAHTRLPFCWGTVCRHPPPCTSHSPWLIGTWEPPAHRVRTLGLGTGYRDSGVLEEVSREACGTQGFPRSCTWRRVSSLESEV
Summary of the method: as §1

[10] = molecular target: GluN1/GluN2A E789A (Rattus norvegicus, UniProt P35439+Q00959, E789A); conditions: 100 μM glutamate + 3 μM glycine
[11] = molecular target: GluN1/GluN2A V783A (Rattus norvegicus, UniProt P35439+Q00959, V783A); conditions: 100 μM glutamate + 3 μM glycine
[12] = molecular target: GluN1/2A-(2D D2) (Rattus norvegicus, UniProt P35439+Q00959, D675E/D715E/F680L/F708Y/G712R/G740R/H674Q/I755V/K668R/K738M/N696S/Q661T/Q703S/R681K/R692K/R711P/R741K/S677Y/S719Q/T663S/T706V/T722A/V718T/Y676Q/Y700D/Y754K); conditions: 100 μM glutamate plus 30 μM glycine
[13] = molecular target: GluN1/2A-(2D M1M2M3) (Rattus norvegicus, UniProt P35439+Q00959, A555P/A572T/A593R/A604S/F553Y/F579L/F658Y/G610A/H595G/I567T/I571V/K590T/K623R/L565C/N587S/P597S/Q620E/S556A/S569V/S598T/S632L/V575I); conditions: 100 μM glutamate plus 30 μM glycine; vs GluN1/GluN2A
[14] = molecular target: GluN1/GluN2A T793R (Rattus norvegicus, UniProt P35439+Q00959, T793R); conditions: 100 μM glutamate + 3 μM glycine
[15] = molecular target: GluN1/GluN2A G786A (Rattus norvegicus, UniProt P35439+Q00959, G786A); conditions: 100 μM glutamate + 3 μM glycine
[16] = molecular target: GluN1/GluN2A V783D (Rattus norvegicus, UniProt P35439+Q00959, V783D); conditions: 100 μM glutamate + 3 μM glycine
[17] = molecular target: GluN1/GluN2A V783H (Rattus norvegicus, UniProt P35439+Q00959, V783H); conditions: 100 μM glutamate + 3 μM glycine
[18] = molecular target: GluN1/GluN2A E790M (Rattus norvegicus, UniProt P35439+Q00959, E790M); conditions: 100 μM glutamate + 3 μM glycine
[19] = molecular target: GluN1/GluN2A L779A (Rattus norvegicus, UniProt P35439+Q00959, L779A); conditions: 100 μM glutamate + 3 μM glycine
[20] = molecular target: GluN1/GluN2D (Rattus norvegicus, UniProt P35439+Q62645); conditions: 100 μM glutamate + 3 μM glycine; N.E. = no effect at 10 μM TCN-201
Sequence of GluN1/GluN2D (Q62645 28-1323, other chains not shown): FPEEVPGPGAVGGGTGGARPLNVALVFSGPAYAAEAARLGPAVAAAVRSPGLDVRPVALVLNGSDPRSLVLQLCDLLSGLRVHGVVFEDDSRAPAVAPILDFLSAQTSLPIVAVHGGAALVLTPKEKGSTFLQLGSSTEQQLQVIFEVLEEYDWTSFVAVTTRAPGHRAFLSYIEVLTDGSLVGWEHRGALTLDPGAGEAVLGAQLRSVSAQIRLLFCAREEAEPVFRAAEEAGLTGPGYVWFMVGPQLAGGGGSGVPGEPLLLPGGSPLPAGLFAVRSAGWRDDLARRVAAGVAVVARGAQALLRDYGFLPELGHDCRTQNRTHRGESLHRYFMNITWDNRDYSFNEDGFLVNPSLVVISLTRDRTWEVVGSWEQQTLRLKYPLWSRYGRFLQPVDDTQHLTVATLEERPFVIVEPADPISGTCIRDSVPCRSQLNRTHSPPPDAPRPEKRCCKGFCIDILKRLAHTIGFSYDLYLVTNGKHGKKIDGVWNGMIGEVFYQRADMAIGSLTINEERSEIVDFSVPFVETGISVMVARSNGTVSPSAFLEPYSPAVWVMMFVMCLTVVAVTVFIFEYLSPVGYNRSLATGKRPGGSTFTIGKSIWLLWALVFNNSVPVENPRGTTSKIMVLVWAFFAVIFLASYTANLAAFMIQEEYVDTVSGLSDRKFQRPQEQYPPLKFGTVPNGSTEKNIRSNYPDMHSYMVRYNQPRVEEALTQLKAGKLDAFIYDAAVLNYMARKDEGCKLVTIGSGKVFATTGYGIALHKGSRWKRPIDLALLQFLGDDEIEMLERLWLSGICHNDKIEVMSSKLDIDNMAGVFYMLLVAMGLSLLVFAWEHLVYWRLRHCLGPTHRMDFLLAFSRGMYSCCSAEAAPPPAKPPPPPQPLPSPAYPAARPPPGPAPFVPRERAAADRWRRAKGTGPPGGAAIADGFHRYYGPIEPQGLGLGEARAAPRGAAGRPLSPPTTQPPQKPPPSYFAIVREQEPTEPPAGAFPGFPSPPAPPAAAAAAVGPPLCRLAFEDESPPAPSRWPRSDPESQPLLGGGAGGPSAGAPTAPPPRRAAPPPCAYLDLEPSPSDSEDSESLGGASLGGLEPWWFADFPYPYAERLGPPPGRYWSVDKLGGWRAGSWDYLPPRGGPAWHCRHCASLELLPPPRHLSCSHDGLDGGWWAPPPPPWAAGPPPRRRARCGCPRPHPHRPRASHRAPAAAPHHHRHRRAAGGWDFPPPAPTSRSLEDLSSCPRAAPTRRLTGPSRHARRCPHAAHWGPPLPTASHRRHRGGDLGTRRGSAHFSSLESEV
Summary of the method: as §1

Sequence of GluA1 AMPA receptors (P19490 19-907): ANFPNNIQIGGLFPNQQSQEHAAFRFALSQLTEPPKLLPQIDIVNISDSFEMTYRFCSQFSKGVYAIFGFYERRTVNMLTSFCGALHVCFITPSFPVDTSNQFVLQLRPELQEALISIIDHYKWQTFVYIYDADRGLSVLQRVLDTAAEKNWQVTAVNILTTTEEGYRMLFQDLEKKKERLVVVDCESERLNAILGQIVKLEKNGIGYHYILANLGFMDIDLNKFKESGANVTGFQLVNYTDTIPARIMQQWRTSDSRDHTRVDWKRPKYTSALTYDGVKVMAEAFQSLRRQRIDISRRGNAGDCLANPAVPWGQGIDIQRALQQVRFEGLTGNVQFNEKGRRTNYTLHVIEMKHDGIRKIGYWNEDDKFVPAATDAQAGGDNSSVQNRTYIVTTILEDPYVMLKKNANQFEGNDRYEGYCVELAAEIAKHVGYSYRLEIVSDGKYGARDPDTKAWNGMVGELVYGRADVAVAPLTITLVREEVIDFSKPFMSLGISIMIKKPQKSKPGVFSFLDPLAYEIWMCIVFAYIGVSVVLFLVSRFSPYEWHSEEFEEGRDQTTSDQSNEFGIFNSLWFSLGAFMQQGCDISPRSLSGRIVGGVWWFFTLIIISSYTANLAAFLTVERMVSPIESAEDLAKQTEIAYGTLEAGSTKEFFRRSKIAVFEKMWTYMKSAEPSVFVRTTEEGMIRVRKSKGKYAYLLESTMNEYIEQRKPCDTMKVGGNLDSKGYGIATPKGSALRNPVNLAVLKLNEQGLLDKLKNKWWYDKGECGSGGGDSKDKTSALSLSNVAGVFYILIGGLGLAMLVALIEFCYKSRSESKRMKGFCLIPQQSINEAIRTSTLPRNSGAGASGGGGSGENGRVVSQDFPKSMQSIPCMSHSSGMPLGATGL

Structure (SMILES): O=C(NNC(=O)c1ccc(CNS(=O)(=O)c2ccc(F)c(Cl)c2)cc1)c1ccccc1 [TCN-201, 3-chloro-4-fluoro-N-[(4-[(2-(phenylcarbonyl)hydrazino)carbonyl]phenyl)methyl]-benzenesulfonamide]
- TCN-201 activity Max. % inhibition [1]: 79 ± 3%
- TCN-201 activity nH [1]: 1.3
- Effect on responses activated by 100 μM glutamate [2]: did not affect responses
- TCN-201 activity IC50 [3]: did not affect TCN-201 sensitivity
- TCN-201 activity Max. % inhibition [3]: 97 ± 1%
- TCN-201 activity nH [3]: 1.5
- TCN-201 activity Max. % inhibition [4]: 80 ± 2%
- TCN-201 activity nH [4]: 1.9
- TCN-201 activity Max. % inhibition [5]: 95 ± 2%
- TCN-201 activity nH [5]: 1.0
- Inhibition by 3 μM TCN-201 [6]: did not reduce inhibition
- Kb [7]: 437 nM
- TCN-201 activity nH ([7]; 100 μM glutamate + 3 μM glycine): 1.3
- TCN-201 activity Max. % inhibition [8]: 94 ± 2%
- TCN-201 activity nH [8]: 1.9
- TCN-201 activity IC50 [9]: did not inhibit and N.E.
- TCN-201 activity Max. % inhibition [10]: 96 ± 1%
- TCN-201 activity nH [10]: 1.4
- TCN-201 activity Max. % inhibition [11]: 91 ± 2%
- TCN-201 activity nH [11]: 1.1
- Inhibition by 3 μM TCN-201 [12]: some TCN-201 activity was retained
- Inhibition by 3 μM TCN-201 [13]: did not reduce inhibition
- TCN-201 activity Max. % inhibition [14]: 94 ± 2%
- TCN-201 activity nH [14]: 2.2
- TCN-201 activity Max. % inhibition [15]: 87 ± 3%
- TCN-201 activity nH [15]: 1.8
- TCN-201 activity Max. % inhibition [16]: 92 ± 2%
- TCN-201 activity nH [16]: 1.2
- TCN-201 activity Max. % inhibition [17]: 93 ± 4%
- TCN-201 activity nH [17]: 0.9
- TCN-201 activity Max. % inhibition [18]: 90 ± 3%
- TCN-201 activity nH [18]: 1.4
- TCN-201 activity Max. % inhibition [19]: 88 ± 5%
- TCN-201 activity nH [19]: 1.3
- TCN-201 activity IC50 [20]: did not inhibit and N.E.
